The test system of assay [1] is SK-OV-3. Description: Cytotoxicity against human SKOV3 cells assessed as decrease in cell viability after 72 hrs by MTS assay. Type of assay: functional, cell-based. The following applies: SK-OV-3, 72 h. In short, it runs like this: (§1)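 Cell proliferation assay using the MTS reagent. Compounds were tested as a dilution series, and EC50 values were derived from the concentration–response data.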

Assay [2] concerns U-87 MG. Description: Cytotoxicity against human U87MG cells assessed as decrease in cell viability after 72 hrs by MTS assay. In kind it is functional, cell-based, U-87MG ATCC. In short, it runs like this:
as §1
For orientation: Formazan colour is commonly taken as a measure of viable cells.

Assay [3] has as its system CCRF S-180. The experiment in a line: Cytotoxicity against mouse S180 cells assessed as decrease in cell viability after 72 hrs by MTS assay. Type of assay: functional, cell-based. The following applies: CCRF S-180, 72 h. The method in brief:
as §1

The subject of assay [4] is NCI-H1975. The experiment in a line: Cytotoxicity against human NCI-H1975 cells assessed as decrease in cell viability after 72 hrs by MTS assay. In kind it is functional, cell-based. The following applies: NCI-H1975, 72 h. The method in brief:
as §1

Assay [5] has as its system MCF7. The experiment in a line: Cytotoxicity against human MCF7 cells assessed as decrease in cell viability after 72 hrs by MTS assay. The following applies: MCF7, 72 h. Type of assay: functional, cell-based. The method in brief: as §1
In assay [6] the test system is HepG2. The experiment in a line: Cytotoxicity against human HepG2 cells assessed as decrease in cell viability after 72 hrs by MTS assay. Type of assay: functional, cell-based. The following applies: HepG2, 72 h. In short, it runs like this: as §1
In assay [7] the test system is 786-0. Description: Cytotoxicity against human 786-O cells assessed as decrease in cell viability after 72 hrs by MTS assay. In kind it is functional, cell-based. The following applies: 786-0, 72 h. The method in brief: as §1
Assay [8] has as its system MES-SA/Dx5. The experiment in a line: Cytotoxicity against human MES-SA/Dx5 cells assessed as decrease in cell viability after 72 hrs by MTS assay. Type of assay: functional, cell-based. The following applies: MES-SA/Dx5, 72 h. The method in brief: as §1
Assay [9] has as its system HCT-116. The experiment in a line: Cytotoxicity against human HCT116 cells assessed as decrease in cell viability after 72 hrs by MTS assay. In kind it is functional, cell-based. The following applies: HCT-116, 72 h. In short, it runs like this: as §1
Assay [10] has as its system BXPC-3. The experiment in a line: Cytotoxicity against human BxPC3 cells assessed as decrease in cell viability after 72 hrs by MTS assay. Type of assay: functional, cell-based. The following applies: BXPC-3, 72 h. In short, it runs like this:
as §1

Assay [11] concerns HUVEC. The experiment in a line: Cytotoxicity against human HUVEC cells assessed as decrease in cell viability after 72 hrs by MTS assay. Type of assay: cell-based. The method in brief: as §1
Assay [12] concerns MES-SA. The experiment in a line: Cytotoxicity against human MESSA cells assessed as decrease in cell viability after 72 hrs by MTS assay. In kind it is functional, cell-based. The method in brief: as §1

Molecules are shown by their SMILES.

Consider 1 compound from ChEMBL document CHEMBL4266027, “Cyanobufalins: Cardioactive Toxins from Cyanobacterial Blooms” (J Nat Prod, 2018).

The term EC50 denotes the concentration giving half of the maximal effect. With `CC1(C)[C@H]2OC(=O)O[C@H]2[C@@H](O)[C@]2(C=O)[C@H]3CC[C@]4(C)[C@@H](c5ccc(=O)oc5)[C@@H](Cl)C[C@]4(O)C3=CC[C@@H]12`, the EC50 was 530 nM in [1]; 610 nM in assay [2]; above 20 µM in [3]; 590 nM in [4]; 960 nM in [5]; 1300 nM in assay [6]. Moreover, the EC50 in assay [7] was found to be 350 nM; in [8] it was 720 nM; in assay [9], 610 nM; in assay [10], 1000 nM; in assay [11], 800 nM; in assay [12], 940 nM.
